7 compounds from ChEMBL document CHEMBL1287754, “28-nor-oleanane-type triterpene saponins from Camellia japonica and their inhibitory activity on LPS-induced NO production in macrophage RAW264.7 cells” (Bioorg Med Chem Lett, 2010) can be followed below.

SMILES strings stand for the structures.

In data set [1] the test system is RAW264.7. Put plainly: Antiinflammatory activity in mouse RAW264.7 cells assessed as inhibition of LPS-induced nitric oxide production after 24 hrs by Griess reaction. Format: functional, cell-based. The following applies: RAW264.7, 24 h. In outline: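 LPS-stimulated RAW264.7 macrophages; nitrite, the stable NO metabolite, quantified by Griess reaction in harvested culture medium. IC50 is the molar concentration giving 50% inhibition of NO production relative to vehicle control.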
On the technique in general: Griess reagent forms a coloured azo dye with nitrite.

Data set [2] relates to RAW264.7. Put plainly: Cytotoxicity against LPS-stimulated mouse RAW264.7 cells assessed as cell viability at 50 uM after 24 hrs by MTT assay. Format: cell-based. Conditions: raw264.7, 24 h.
For data set [3], the system named is RAW264.7. Put plainly: Cytotoxicity against mouse RAW264.7 cells assessed as cell viability at 50 uM after 24 hrs by MTT assay. Format: cell-based. The following applies: raw264.7, 24 h. In general terms: Tetrazolium dyes change colour on reduction, which living cells bring about.

What is called IC50 is the point on the concentration scale where inhibition reaches its midpoint. Take `CC(=O)O[C@H]1[C@@H](O)[C@H](O)[C@@H](O[C@H]2[C@H](O[C@H]3CC[C@@]4(C)C(CC[C@]5(C)[C@@H]4CC=C4[C@@H]6CC(C)(C)CC[C@]6(O)C(=O)C[C@]45C)C3(C)C)O[C@H](C(=O)O)[C@@H](O)[C@@H]2O[C@@H]2O[C@H](CO)[C@H](O)[C@H](O)[C@H]2O[C@@H]2O[C@H](CO)[C@@H](O)[C@H](O)[C@H]2O)O[C@H]1CO` (some centres undefined) [CAMELLIOSIDE]: the IC50 with RAW264.7 [1] came out at 4.96 µM. Also, the Activity entry in the data set on RAW264.7 [2] and in the data set on RAW264.7 [3] was “Non-toxic” in each case.
With `CC1(C)CC[C@]2(O)C(=O)C[C@]3(C)C(=CC[C@@H]4[C@@]5(C)CC[C@H](O[C@@H]6O[C@H](C(=O)O)[C@@H](O)[C@H](O[C@@H]7O[C@H](CO)[C@H](O)[C@H](O)[C@H]7O[C@@H]7O[C@H](CO)[C@@H](O)[C@H](O)[C@H]7O)[C@H]6O[C@H]6O[C@@H](CO)[C@@H](O)[C@@H](O)[C@@H]6O)C(C)(C)C5CC[C@]43C)[C@@H]2C1` (some centres undefined) [CAMELLIOSIDE A], the IC50 with RAW264.7 [1] stood at 9.59 µM. For the same compound, the Activity entry in the data set on RAW264.7 [2] and with RAW264.7 [3] was “Non-toxic” each time.
As for `COC(=O)[C@H]1O[C@@H](O[C@H]2CC[C@@]3(C)C(CC[C@]4(C)[C@@H]3CC=C3C5=C(CCC(C)(C)C5)C(=O)C[C@]34C)C2(C)C)[C@H](O[C@H]2O[C@@H](CO)[C@@H](O)[C@@H](O)[C@@H]2O)[C@@H](O[C@@H]2O[C@H](CO)[C@H](O)[C@H](O)[C@H]2O[C@@H]2OC[C@@H](O)[C@H](O)[C@H]2O)[C@@H]1O` (some centres undefined) [CAMELLIOSIDE H], the IC50 in the data set with RAW264.7 [1] was 15.9 µM. The Activity result in the data set on RAW264.7 [2] and in the data set with RAW264.7 [3] was “Non-toxic” each time.
On to `CC(=O)O[C@H]1[C@@H](O)[C@H](O)[C@@H](O[C@H]2[C@H](O[C@H]3CC[C@@]4(C)C(CC[C@]5(C)[C@@H]4CC=C4[C@@H]6CC(C)(C)CC[C@]6(O)C(=O)C[C@]45C)C3(C)C)O[C@H](C(=O)O)[C@@H](O)[C@@H]2O[C@@H]2O[C@H](CO)[C@H](O)[C@H](O)[C@H]2O[C@@H]2OC[C@@H](O)[C@H](O)[C@H]2O)O[C@H]1CO` (some centres undefined) [CAMELLIOSIDE F], for which the IC50 in the data set on RAW264.7 [1] came to 11.5 µM. Besides, the Activity result with RAW264.7 [2] and in the data set with RAW264.7 [3] was “Non-toxic” in each case.
Take `COC(=O)[C@H]1O[C@@H](O[C@H]2CC[C@@]3(C)C(CC[C@]4(C)[C@@H]3CC=C3[C@@H]5CC(C)(C)CC[C@]5(O)C(=O)C[C@]34C)C2(C)C)[C@H](O[C@H]2O[C@@H](CO)[C@@H](O)[C@@H](O)[C@@H]2O)[C@@H](O[C@@H]2O[C@H](CO)[C@H](O)[C@H](O)[C@H]2O[C@@H]2OC[C@@H](O)[C@H](O)[C@H]2O)[C@@H]1O` (some centres undefined) [CAMELLIOSIDE G]: the IC50 in the data set with RAW264.7 [1] was found to be 5.16 µM. The Activity entry in the data set with RAW264.7 [2] and in the data set with RAW264.7 [3] was “Non-toxic” in each case.
On to `CC1CCN=C(N)S1` (centres undefined), for which, in the data set on RAW264.7 [1], the IC50 was determined as 0.022 µM.
On to `CC1(C)CC[C@]2(O)C(=O)C[C@]3(C)C(=CC[C@@H]4[C@@]5(C)CC[C@H](O[C@@H]6O[C@H](C(=O)O)[C@@H](O)[C@H](O[C@@H]7O[C@H](CO)[C@H](O)[C@H](O)[C@H]7O[C@@H]7OC[C@@H](O)[C@H](O)[C@H]7O)[C@H]6O[C@H]6O[C@@H](CO)[C@@H](O)[C@@H](O)[C@@H]6O)C(C)(C)C5CC[C@]43C)[C@@H]2C1` (some centres undefined) [CAMELLIOSIDE E], for which the IC50 with RAW264.7 [1] amounted to 18.2 µM. Besides, the Activity entry in the data set with RAW264.7 [2] and in the data set on RAW264.7 [3] was “Non-toxic” each time.
